By Ki is commonly meant a measure of affinity in units of concentration, obtained from inhibition or displacement. By inhibition is commonly meant the relative decrease from the control value, in per cent. The Cmax is the peak of the concentration-time curve.

For data set [1], the target named is 5-hydroxytryptamine receptor 2A (Homo sapiens, UniProt P28223). As to the kind of experiment: Displacement of [3H]-Ketanserin from human 5HT2AR expressed in CHO-K1 cell membranes after 1.5 hrs by microbeta counting method. The essentials: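 HEK293 (5-HT1A, 5-HT6, 5-HT7b, D2L) or CHO-K1 (5-HT2A) membranes, all Tris–HCl with 4 mM MgCl2 plus receptor-specific EDTA/pargyline/ascorbate (D2L adds NaCl, KCl, CaCl2). Nonspecific binding: 10 μM 5-HT (5-HT1A, 5-HT7), chlorpromazine (5-HT2A), methiothepine (5-HT6), haloperidol (D2L). Triplicate, 7–8 concentrations (10⁻¹¹–10⁻⁴ M), filtration; Ki via Cheng–Prusoff, mean of three experiments.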
Sequence of 5-hydroxytryptamine receptor 2A (P28223 whole entry): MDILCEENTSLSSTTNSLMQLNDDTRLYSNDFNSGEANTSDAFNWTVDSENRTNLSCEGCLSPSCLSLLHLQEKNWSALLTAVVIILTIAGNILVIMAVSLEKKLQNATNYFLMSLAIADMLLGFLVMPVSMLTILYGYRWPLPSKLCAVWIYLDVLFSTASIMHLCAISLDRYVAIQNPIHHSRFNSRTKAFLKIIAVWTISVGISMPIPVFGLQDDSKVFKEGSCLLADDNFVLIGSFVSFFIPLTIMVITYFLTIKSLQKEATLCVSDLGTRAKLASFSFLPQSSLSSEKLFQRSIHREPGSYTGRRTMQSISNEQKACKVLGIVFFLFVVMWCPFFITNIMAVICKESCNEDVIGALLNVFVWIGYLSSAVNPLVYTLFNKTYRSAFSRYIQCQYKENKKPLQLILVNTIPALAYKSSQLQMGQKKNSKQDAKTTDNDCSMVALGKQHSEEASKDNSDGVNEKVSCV
For orientation: Displacement assays read how much labelled ligand stays bound in the presence of the test substance.

In data set [2] the target is 5-hydroxytryptamine receptor 7 (Homo sapiens, UniProt P34969). As to the kind of experiment: Displacement of [3H]-5-CT from human 5HT7BR expressed in HEK293 cell membranes after 1 hr by microbeta counting method. In outline: (§1)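 HEK293 (5-HT1A, 5-HT6, 5-HT7b, D2L) or CHO-K1 (5-HT2A) membranes, all Tris–HCl with 4 mM MgCl2 plus receptor-specific EDTA/pargyline/ascorbate (D2L adds NaCl, KCl, CaCl2). Nonspecific binding: 10 μM 5-HT (5-HT1A, 5-HT7), chlorpromazine (5-HT2A), methiothepine (5-HT6), haloperidol (D2L). Triplicate, 7–8 concentrations (10⁻¹¹–10⁻⁴ M), filtration; Ki via Cheng–Prusoff, mean of three experiments. Incubation 1 h 37 °C; 5-HT1A 1 h and 5-HT2A 1.5 h, room temperature.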
Sequence of 5-hydroxytryptamine receptor 7 (P34969 whole entry): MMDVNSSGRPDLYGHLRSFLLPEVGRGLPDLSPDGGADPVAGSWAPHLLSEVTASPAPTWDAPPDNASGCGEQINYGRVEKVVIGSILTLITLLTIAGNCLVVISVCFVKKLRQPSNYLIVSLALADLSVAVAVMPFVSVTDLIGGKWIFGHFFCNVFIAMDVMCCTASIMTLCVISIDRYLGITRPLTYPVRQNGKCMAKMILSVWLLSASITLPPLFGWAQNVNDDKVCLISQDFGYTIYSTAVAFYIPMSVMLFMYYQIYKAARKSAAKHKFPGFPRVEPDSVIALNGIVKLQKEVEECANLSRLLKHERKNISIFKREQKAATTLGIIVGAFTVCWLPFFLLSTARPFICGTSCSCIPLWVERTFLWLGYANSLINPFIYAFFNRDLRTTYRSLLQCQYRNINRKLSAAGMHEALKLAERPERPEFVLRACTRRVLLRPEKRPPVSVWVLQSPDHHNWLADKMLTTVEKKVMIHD

Data set [3] deals with D(2) dopamine receptor (Homo sapiens, UniProt P14416). The data set can be described thus: Displacement of [3H]-Raclopride from human dopamine D2L receptor expressed in HEK293 cell membranes after 1 hr by microbeta counting method. The essentials: as §1
Sequence of D(2) dopamine receptor (P14416 whole entry): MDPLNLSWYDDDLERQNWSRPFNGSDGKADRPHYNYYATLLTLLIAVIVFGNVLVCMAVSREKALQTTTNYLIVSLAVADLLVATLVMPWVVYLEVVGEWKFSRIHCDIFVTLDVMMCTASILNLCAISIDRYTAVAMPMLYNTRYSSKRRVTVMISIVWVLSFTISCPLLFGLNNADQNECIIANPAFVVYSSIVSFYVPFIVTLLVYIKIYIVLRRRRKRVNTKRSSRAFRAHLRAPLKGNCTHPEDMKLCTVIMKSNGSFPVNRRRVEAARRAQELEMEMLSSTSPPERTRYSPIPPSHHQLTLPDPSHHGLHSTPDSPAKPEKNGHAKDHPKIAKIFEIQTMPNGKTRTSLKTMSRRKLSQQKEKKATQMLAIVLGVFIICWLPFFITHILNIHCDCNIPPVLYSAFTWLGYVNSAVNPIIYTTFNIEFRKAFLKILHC
Data set [4] has as its target D(3) dopamine receptor (Homo sapiens) (UniProt P35462). The data set can be described thus: Displacement of [3H]methyl-spiperone from recombinant human dopamine D3 receptor at 1 uM after 60 mins by scintillation counting relative to control.
For data set [5], the target named is Histamine H1 receptor (Homo sapiens) (UniProt P35367). As to the kind of experiment: Displacement of [3H]pyrilamine from recombinant human histamine H1 receptor at 1 uM after 60 mins by scintillation counting relative to control.
Sequence of Histamine H1 receptor (Homo sapiens) (P35367 whole entry): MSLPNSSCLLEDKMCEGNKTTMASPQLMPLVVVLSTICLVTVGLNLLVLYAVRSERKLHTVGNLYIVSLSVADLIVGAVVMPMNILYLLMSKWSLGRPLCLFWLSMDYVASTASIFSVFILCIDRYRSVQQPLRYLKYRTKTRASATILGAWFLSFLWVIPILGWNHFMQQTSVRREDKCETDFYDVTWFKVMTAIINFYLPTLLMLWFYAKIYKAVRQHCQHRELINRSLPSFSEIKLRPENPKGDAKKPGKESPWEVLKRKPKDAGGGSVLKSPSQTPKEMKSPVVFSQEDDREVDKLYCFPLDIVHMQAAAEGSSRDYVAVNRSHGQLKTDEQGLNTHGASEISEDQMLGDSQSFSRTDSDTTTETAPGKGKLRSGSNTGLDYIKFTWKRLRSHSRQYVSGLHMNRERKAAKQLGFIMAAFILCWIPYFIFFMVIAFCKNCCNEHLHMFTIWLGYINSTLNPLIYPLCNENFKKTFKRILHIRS
In data set [6] the target is Histamine H3 receptor (Homo sapiens) (UniProt Q9Y5N1). As to the kind of experiment: Displacement of [3H]Nalpha-Me-histamine from recombinant human histamine H3 receptor at 1 uM after 60 mins by scintillation counting relative to control.
Sequence of Histamine H3 receptor (Homo sapiens) (Q9Y5N1 whole entry): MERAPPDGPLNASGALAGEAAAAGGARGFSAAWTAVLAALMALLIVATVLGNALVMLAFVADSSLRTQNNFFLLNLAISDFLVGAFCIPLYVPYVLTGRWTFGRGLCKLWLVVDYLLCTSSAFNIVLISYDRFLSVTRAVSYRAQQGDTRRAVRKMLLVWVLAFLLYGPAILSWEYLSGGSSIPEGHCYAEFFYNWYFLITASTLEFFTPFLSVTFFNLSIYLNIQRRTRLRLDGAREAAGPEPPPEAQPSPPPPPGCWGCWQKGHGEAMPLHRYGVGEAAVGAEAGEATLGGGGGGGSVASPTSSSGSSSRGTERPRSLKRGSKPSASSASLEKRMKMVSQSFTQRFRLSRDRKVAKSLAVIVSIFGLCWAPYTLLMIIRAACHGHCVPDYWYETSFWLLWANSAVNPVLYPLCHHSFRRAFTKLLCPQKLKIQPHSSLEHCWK
In data set [7] the target is T1, Muscarinic acetylcholine receptor M1 (Homo sapiens) (UniProt P11229).
T1 sequence (whole entry): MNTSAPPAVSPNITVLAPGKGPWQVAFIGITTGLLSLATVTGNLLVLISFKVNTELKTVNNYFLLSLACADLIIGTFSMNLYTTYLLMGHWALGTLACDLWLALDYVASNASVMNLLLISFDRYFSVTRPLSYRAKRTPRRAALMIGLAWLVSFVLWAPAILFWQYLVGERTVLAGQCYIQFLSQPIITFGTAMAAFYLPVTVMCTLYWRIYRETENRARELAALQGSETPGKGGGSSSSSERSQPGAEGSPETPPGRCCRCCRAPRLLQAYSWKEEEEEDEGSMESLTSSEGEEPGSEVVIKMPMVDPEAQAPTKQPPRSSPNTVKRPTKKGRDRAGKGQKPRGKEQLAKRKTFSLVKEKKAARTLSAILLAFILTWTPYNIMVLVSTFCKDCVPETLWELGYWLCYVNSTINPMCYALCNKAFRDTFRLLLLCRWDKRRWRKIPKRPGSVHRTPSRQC
The data set can be described thus: Displacement of [3H]pirenzepine from recombinant human muscarinic M1 receptor at 1 uM after 60 mins by scintillation counting relative to control.

For data set [8], the target named is Cytochrome P450 3A4 (Homo sapiens, UniProt P08684). As to the kind of experiment: Inhibition of CYP3A4 (unknown origin) at 0.025 to 25 uM after 2 hrs by firefly luciferase-luminescence based P450-glo assay. It counts as ADME. The essentials:
(§2)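 Recombinant CYP3A4 or CYP2D6 incubated 2 h with test compound (0.025–25 μM final) and an isoform-specific luciferin derivative. Firefly luciferase then added, and luminescence is proportional to D-luciferin formed. Reference inhibitors: ketoconazole (CYP3A4) and quinidine (CYP2D6, 0.1–100 nM).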

Data set [9] has as its target T2, Cytochrome P450 2D6 (Homo sapiens, UniProt P10635). As to the kind of experiment: Inhibition of CYP2D6 (unknown origin) at 0.025 to 25 uM after 2 hrs by firefly luciferase-luminescence based P450-glo assay. It counts as ADME. In outline:
as §2

Data set [10] deals with T2, Cytochrome P450 2D6. The data set can be described thus: Induction of CYP2D6 (unknown origin) at 0.025 to 25 uM after 2 hrs by firefly luciferase-luminescence based P450-glo assay. It counts as ADME. In outline:
as §2

The nature of data set [11]: Cmax in Wistar rat at 10 mg/kg, po administered as single dose by LC/MS analysis. Format: ADME, organism-based. The arrangement: dose 10 mg/kg, route oral. The note with it: in vivo. The essentials:
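Male Wistar rats (229–272 g), fasted 16 h before and 4 h after dosing, given 10 mg/kg orally in water. Four rats per time point at 15 min, 30 min, 1, 2, 4 and 8 h. Plasma (K3EDTA) and brain homogenate collected and analysed by LC-MS/MS.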

T2 sequence (P10635 whole entry): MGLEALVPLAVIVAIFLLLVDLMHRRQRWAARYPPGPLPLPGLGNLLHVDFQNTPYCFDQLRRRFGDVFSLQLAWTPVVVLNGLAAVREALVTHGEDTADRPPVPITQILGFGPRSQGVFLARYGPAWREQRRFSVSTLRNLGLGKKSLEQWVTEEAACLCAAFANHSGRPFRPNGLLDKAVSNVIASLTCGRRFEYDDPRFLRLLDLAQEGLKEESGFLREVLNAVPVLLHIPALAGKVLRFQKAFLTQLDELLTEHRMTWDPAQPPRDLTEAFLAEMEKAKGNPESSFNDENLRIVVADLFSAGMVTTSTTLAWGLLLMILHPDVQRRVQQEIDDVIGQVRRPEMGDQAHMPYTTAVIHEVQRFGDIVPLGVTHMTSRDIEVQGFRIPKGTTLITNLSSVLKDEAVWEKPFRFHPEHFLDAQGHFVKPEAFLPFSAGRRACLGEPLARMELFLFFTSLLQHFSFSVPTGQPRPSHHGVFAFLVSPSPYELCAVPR
Sequence of Cytochrome P450 3A4 (P08684 whole entry, canonical isoform): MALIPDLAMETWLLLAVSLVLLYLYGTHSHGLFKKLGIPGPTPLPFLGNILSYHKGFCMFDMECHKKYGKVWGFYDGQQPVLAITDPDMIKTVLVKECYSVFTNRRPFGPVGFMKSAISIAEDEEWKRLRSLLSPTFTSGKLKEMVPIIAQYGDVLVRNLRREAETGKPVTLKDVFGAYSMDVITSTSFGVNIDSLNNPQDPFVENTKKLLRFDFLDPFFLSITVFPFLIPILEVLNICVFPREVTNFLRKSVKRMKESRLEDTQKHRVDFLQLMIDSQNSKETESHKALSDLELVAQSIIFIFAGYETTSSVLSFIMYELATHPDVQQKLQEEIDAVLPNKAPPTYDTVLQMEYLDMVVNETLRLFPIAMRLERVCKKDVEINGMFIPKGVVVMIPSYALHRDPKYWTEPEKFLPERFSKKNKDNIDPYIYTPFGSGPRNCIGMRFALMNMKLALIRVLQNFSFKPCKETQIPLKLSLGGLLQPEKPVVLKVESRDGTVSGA
Sequence of D(3) dopamine receptor (Homo sapiens) (P35462 whole entry): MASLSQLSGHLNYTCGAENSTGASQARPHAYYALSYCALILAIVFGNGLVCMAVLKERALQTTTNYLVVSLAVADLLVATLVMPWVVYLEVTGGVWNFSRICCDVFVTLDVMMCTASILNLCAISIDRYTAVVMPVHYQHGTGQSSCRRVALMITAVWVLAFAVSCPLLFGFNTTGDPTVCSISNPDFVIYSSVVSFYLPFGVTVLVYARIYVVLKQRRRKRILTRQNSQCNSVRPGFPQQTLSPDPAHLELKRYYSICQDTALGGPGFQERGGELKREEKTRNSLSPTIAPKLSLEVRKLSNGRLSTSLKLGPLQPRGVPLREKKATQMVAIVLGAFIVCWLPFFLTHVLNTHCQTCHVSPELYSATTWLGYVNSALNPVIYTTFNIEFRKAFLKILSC

As to `CCc1nc2c(N3CCNCC3)ccnc2n1Cc1cccc(F)c1`, the inhibition constant Ki in data set [1] turned out to be 0.441 µM; in data set [2] it was 12.3 µM; in data set [3], 3.48 µM. Further, the inhibition in data set [4] is 18%; in data set [5], -4.9%; in [6] it was 1.6%; in data set [7], 3%. Further, the “inhibition (INH)” value in data set [8] and in [9] was “Not Active” throughout. In data set [10], the result was Active. The molecule further returned a Cmax in [11] of 140 ng/mL.
